ChEMBL document CHEMBL4190293, “Anti-inflammatory Meroterpenoids from Baeckea frutescens” (J Nat Prod, 2017)
Active and inactive are the calls of the source. The rule behind the calls is not given here.

Legend:
RAW264.7 [1] = assay: Antiinflammatory activity in mouse RAW264.7 cells assessed as inhibition of LPS-stimulated nitric oxide production pretreated for 2 hrs followed by LPS-stimulation measured after 20 hrs by Griess assay; format: functional, cell-based
Procedure, shortened: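 Murine RAW 264.7 macrophages in DMEM with 10% FBS, seeded at 1 × 10^5 cells/well and grown 12 h. Pretreated with compound for 2 h, then given LPS (1 μg/mL) for 20 h; L-NMMA as positive control. Supernatant nitrite mixed 1:1 with Griess reagent, 10 min at room temperature, absorbance read at 540 nm. IC50 from three independent replicates. Viability checked by Alamar Blue after 20 h.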

RAW264.7 [2] = assay: Antiinflammatory activity in mouse RAW264.7 cells assessed as inhibition of LPS-stimulated TNFalpha expression pretreated for 2 hrs followed by LPS-stimulation measured after 18 hrs by ELISA; format: functional, cell-based
Procedure, shortened: (§1)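 RAW 264.7 cells seeded at 1 × 10^6 cells/well in serum-free DMEM for 12 h. Cells pretreated with test compound at 0.2, 0.4 or 0.8 μM for 2 h, then stimulated with LPS (1 μg/mL) for 18 h. TNF-α and IL-6 in the culture supernatant measured by ELISA kit. Mean ± SD of three independent experiments; one-way ANOVA with Dunnett's post hoc test.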

RAW264.7 [3] = assay: Antiinflammatory activity in mouse RAW264.7 cells assessed as inhibition of LPS-stimulated IL-6 expression at 0.2 to 0.8 uM pretreated for 2 hrs followed by LPS-stimulation measured after 18 hrs by ELISA; format: functional, cell-based; procedure, shortened: as §1
[4] = target: Transcription factor p65 (Mus musculus) (UniProt Q04207); assay: Inhibition of NF-kappaB p65 nuclear translocation in LPS-stimulated mouse RAW264.7 cells pretreated for 2 hrs followed by LPS-stimulation measured after 16 hrs by Western blot analysis; format: cell-based
Procedure, shortened: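 RAW 264.7 cells exposed to compound at 0.2, 0.4 or 0.8 μM for 2 h, then given 1 μg/mL LPS, or left unstimulated, for 16 h. Lysates made in RIPA buffer, protein quantified by BCA, run on 10% SDS-PAGE and transferred to PVDF. Blots probed for NF-κB p65 with lamin B as internal control, primary antibodies at 4 °C overnight. Mean ± SD of three independent experiments.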

Chain of Transcription factor p65 (Mus musculus) (Q04207 whole entry): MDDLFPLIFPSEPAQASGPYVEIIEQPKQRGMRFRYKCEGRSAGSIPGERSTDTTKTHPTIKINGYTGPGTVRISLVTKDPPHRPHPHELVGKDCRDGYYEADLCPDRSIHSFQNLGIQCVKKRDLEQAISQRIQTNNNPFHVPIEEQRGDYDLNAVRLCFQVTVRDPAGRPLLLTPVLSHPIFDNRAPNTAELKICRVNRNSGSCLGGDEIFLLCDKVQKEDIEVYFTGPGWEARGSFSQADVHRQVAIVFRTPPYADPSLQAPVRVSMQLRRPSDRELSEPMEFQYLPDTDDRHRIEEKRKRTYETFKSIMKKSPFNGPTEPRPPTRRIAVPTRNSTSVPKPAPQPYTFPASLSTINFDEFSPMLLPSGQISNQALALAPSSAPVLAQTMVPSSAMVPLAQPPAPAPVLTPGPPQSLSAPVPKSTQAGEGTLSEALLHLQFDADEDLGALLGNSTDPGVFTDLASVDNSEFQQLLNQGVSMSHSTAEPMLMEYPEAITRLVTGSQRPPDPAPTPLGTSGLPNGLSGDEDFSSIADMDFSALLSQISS

IC50 (RAW264.7 [1])	SMILES	other results
6.5 µM	COC1=C(C)C(=O)[C@]2(CC(CCC=C(C)C)=CC[C@H]2C(C)C)C(=O)C1(C)C (racemic)	–
30.5 µM	COC1=C(C)C(=O)C2=C(O[C@]3(CC[C@]45[C@H]([C@H](C(C)C)CC[C@H]4C)[C@@H]35)C[C@H]2C(C)C)C1(C)C	–
30.9 µM	CNC(=N)NCCC[C@H](N)C(=O)O [TILARGININE]	–
> 50 µM	C=C1CC[C@@H]2[C@H](C(C)C)C3=C(O[C@@]2(C)CC[C@@H]2[C@@H]1CC2(C)C)C(C)(C)C(OC)=C(C)C3=O	–
0.36 µM	COC1=C(C)C2=C(C(=O)C1(C)C)[C@@H](C(C)C)C[C@]1(CC[C@@]3(C(C)C)C[C@@H]13)O2	inhibition (RAW264.7 [2]): Dose-dependent effect; inhibition (RAW264.7 [3]): inactive; inhibition [4]: Dose-dependent effect
> 50 µM	COC1=C(C)C(=O)C2=C(O[C@]3(C=C4[C@H](C(C)C)CC[C@@H](C)[C@H]4CC3)C[C@@H]2C(C)C)C1(C)C	–
15.2 µM	COC1=C(C)C(=O)C2=C(O[C@@]3(CC[C@]45[C@H]([C@H](C(C)C)CC[C@H]4C)[C@@H]35)C[C@@H]2C(C)C)C1(C)C	–
1.8 µM	COC1=C(C)C2=C(C(=O)C1(C)C)[C@H](C(C)C)C[C@@]1(CC[C@@]3(C(C)C)C[C@@H]13)O2 (racemic)	–
2.07 µM	COC1=C(C)C(=O)[C@@]2(CC=C(CCC=C(C)C)C[C@H]2C(C)C)C(=O)C1(C)C (racemic)	–
18.8 µM	COC1=C(C)C(=O)C2=C(O[C@@]3(C=C4[C@H](C(C)C)CC[C@@H](C)[C@H]4CC3)C[C@@H]2C(C)C)C1(C)C	–
3.7 µM	COC1=C(C)C(=O)C2=C(O[C@]3(CC[C@@H]4C[C@@H]3C4(C)C)C[C@@H]2C(C)C)C1(C)C	–
> 50 µM	COC1=C(C)C(=O)C2=C(O[C@@]3(C=C4[C@H](C(C)C)CC[C@@H](C)[C@H]4CC3)C[C@H]2C(C)C)C1(C)C	–
